What is called EC50 is the concentration that produces a half-maximal response. Usually IC50 stands for the concentration that gives 50% inhibition.

The values below come from ChEMBL document CHEMBL4673221, “Furanoflavones pongapin and lanceolatin B blocks the cell cycle and induce senescence in CYP1A1-overexpressing breast cancer cells” (Bioorg Med Chem, 2018).

For one assay, the species on record is Homo sapiens. Put plainly: Selectivity ratio IC50 for inhibition of human CYP1B1 expressed in HEK293 cells toIC50 for Inhibition of CYP1A1 expressed in HEK293 cells. The format is cell-based.
Assay [1] concerns MCF7. The assay can be described thus: Induction of cellular senescence in human MCF7 cells over expressing CYP1A assessed as increase in beta-gal-positive cells at 2 times of EC50 concentration incubated for 96 hrs by microscopic assay relative to control. In kind it is functional. The procedure, abridged: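 MCF7-1A1 cells were seeded at 25,000 per well and stabilised for 24 h, then treated for 96 h. Cells were fixed for 10 min at room temperature and stained for β-galactosidase at 37 °C without CO2 for 48 h. The percentage of blue-stained cells was counted by phase-contrast microscopy against untreated cultures.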

Assay [2] concerns MCF7. The assay can be described thus: Induction of cell cycle arrest in human MCF7 over expressing CYP1A cells assessed as accumulation at S phase incubated for 24 hrs by PI staining based flow cytometric analysis (reference value: 20.1%). In kind it is functional. For orientation: In flow cytometry, cells or beads pass a laser one at a time.
Assay [3] concerns MCF7. The assay can be described thus: Induction of cell cycle arrest in human MCF7 over expressing CYP1A cells assessed as accumulation at G0/G1 phase incubated for 24 hrs by PI staining based flow cytometric analysis (Rvb =54.3 %). The format is functional.
For assay [4], the system named is MCF7. The assay can be described thus: Antiproliferative activity against human MCF-7 cells overexpressing CYP1A1 assessed as reduction in cell viability. In kind it is functional, cell-based. The procedure, abridged: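 MCF-7 cells transfected with pcDNA3.1/CYP1A1 and selected in G418 (1 mg/mL, then […]) to give the stable MCF7-1A1 line. CYP1A1 expression was confirmed by Western blot and 7-ethoxyresorufin enzyme assay. The line was subcloned repeatedly. The reported value is the EC50 for inhibition of proliferation.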

A further assay concerns the target Cytochrome P450 2E1 (Homo sapiens, UniProt P05181). The assay can be described thus: Inhibition of human CYP2E1 expressed in Sacchrosomes by fluorescence based assay. In kind it is ADME.
For a further assay, the target named is Cytochrome P450 2D6 (Homo sapiens, UniProt P10635). The assay can be described thus: Inhibition of human CYP2D6 expressed in Sacchrosomes using 7-ethoxy-methyloxy-3-cyanocoumarin as substrate by fluorescence based assay. The format is ADME.
For a further assay, the target named is T1, Cytochrome P450 2C8 (Homo sapiens, UniProt P10632).
T1 sequence (P10632 whole entry): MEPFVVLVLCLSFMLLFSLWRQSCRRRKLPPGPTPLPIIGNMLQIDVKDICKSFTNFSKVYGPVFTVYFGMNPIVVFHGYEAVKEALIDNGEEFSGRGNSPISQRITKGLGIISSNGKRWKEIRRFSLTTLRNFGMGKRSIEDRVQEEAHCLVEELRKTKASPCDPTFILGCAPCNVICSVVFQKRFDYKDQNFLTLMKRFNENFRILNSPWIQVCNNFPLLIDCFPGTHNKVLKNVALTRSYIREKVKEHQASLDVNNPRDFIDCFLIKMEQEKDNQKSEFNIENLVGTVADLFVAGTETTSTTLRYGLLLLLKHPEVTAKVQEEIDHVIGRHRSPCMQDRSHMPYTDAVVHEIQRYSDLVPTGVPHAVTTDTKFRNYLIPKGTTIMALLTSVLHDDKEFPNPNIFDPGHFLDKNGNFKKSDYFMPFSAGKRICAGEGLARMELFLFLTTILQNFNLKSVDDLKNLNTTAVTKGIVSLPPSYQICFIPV
Put plainly: Inhibition of human CYP2C8 expressed in Sacchrosomes by fluorescence based assay. The format is ADME.

For a further assay, the target named is T2, Cytochrome P450 1A1 (Homo sapiens, UniProt P04798).
T2 sequence (P04798 whole entry): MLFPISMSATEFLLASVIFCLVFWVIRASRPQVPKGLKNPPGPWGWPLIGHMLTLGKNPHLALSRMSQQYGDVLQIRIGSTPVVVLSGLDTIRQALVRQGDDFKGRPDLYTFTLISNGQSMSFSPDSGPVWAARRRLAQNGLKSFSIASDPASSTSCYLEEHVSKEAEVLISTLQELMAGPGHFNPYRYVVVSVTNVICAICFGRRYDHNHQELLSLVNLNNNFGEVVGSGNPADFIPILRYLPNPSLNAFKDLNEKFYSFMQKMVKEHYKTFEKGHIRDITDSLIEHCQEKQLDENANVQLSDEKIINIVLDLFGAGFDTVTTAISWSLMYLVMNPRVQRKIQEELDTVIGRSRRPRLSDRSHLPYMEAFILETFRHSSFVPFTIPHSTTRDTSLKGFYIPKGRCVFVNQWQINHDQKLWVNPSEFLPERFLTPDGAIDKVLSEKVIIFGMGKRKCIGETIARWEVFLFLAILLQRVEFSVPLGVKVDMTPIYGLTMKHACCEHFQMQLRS
The assay can be described thus: Inhibition of human CYP1A1 expressed in human HEK293 cells using 7-ethoxyresorufin as substrate preincubated for 30 mins followed by substrate additon and measured after 60 mins by fluorescence based assay. In kind it is cell-based. In a few lines:
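The assay used live recombinant human HEK293 cells grown in suspension, each cell line expressing a single CYP (CYP1A1 or CYP1B1). Percent inhibition was read at 10 μM, and IC50 values were determined. Values are mean ± SD of three independent experiments. Alpha-naphthoflavone served as the reference inhibitor.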

The next assay addresses T3, Cytochrome P450 1B1 (Homo sapiens, UniProt Q16678).
T3 sequence (Q16678 whole entry): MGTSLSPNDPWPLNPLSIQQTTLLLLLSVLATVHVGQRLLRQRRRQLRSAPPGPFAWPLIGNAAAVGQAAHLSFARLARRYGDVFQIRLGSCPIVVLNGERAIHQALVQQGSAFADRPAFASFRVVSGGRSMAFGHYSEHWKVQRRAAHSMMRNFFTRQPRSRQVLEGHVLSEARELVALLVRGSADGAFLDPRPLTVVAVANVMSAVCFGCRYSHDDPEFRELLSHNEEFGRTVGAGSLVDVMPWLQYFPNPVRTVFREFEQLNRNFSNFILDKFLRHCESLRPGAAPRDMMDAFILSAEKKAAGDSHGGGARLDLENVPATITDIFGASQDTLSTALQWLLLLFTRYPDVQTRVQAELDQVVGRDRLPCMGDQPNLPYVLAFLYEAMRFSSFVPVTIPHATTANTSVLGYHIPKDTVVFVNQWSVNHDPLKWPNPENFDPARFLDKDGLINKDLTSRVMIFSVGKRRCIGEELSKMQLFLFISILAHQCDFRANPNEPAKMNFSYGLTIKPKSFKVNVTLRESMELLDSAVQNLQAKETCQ
Put plainly: Inhibition of human CYP1B1 expressed in sacchrosomes using 7-ethoxyresorufin as substrate by fluorescence based assay. The format is ADME. The procedure, abridged:
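Enzymes were microsomal preparations isolated from recombinant baker's yeast (Sacchrosomes). Compounds were screened at 10 μM for percent inhibition, and IC50 values were also determined. Values are mean ± SD of three independent experiments. Alpha-naphthoflavone served as the positive control.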

Each structure is given as a SMILES string.

Cytochrome P450 2D6, sequence (P10635 whole entry): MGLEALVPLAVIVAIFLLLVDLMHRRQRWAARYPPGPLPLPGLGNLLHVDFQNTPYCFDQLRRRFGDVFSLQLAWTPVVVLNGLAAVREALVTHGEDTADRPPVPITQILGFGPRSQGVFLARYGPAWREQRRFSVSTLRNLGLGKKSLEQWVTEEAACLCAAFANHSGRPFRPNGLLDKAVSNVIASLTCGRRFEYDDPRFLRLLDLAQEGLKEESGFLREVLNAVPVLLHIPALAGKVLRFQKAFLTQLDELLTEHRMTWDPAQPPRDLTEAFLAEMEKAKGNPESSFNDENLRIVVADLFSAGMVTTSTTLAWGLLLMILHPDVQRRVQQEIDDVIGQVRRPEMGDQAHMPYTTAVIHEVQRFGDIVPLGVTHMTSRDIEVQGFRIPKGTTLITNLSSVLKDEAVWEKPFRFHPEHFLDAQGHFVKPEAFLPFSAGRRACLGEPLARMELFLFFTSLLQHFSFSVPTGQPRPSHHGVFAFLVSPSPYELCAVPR
Cytochrome P450 2E1, sequence (P05181 whole entry): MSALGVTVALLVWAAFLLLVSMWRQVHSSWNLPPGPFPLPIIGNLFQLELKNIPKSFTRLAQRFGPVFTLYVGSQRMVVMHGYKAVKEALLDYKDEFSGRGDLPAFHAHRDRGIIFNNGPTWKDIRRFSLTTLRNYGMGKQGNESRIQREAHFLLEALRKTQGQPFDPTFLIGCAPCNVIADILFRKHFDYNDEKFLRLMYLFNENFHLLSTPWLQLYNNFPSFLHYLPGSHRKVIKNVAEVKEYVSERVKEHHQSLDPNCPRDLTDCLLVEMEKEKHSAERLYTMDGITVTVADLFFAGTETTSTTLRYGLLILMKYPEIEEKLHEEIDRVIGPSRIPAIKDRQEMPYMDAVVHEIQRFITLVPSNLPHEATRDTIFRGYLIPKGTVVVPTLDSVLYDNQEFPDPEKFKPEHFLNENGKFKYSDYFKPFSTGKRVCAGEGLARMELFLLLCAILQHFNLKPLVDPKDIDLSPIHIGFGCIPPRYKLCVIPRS

Consider `O=c1cc(-c2ccccc2)oc2c1ccc1occc12` [LANCEOLATIN B], for which the Ratio IC50 in the assay listed under Homo sapiens amounted to 19.5. Moreover, the Activity in the assay on MCF7 [1] was 60%; in the assay on MCF7 [2] it was 7.1%; in the assay with MCF7 [3], 81%. Moreover, in the assay on MCF7 [4], the EC50 turned out to be 700 nM. For the same molecule, the IC50 against Cytochrome P450 2E1 was greater than 20000 nM; on Cytochrome P450 2D6, greater than 20000 nM; against Cytochrome P450 2C8, greater than 20000 nM; at Cytochrome P450 1A1, 20 nM; on Cytochrome P450 1B1, 290 nM.

As for `COc1c(-c2ccc3c(c2)OCO3)oc2c(ccc3occc32)c1=O` [PONGAPIN], the Ratio IC50 in the assay listed under Homo sapiens is 53. The Activity in the assay on MCF7 [1] is 60%; in the assay on MCF7 [2] it was 6.7%; in the assay with MCF7 [3], 83.8%. In the assay with MCF7 [4], the EC50 stood at 600 nM. Moreover, the IC50 is greater than 20000 nM on Cytochrome P450 2E1; greater than 20000 nM at Cytochrome P450 2D6; greater than 20000 nM on Cytochrome P450 2C8; 20 nM at Cytochrome P450 1A1; 950 nM at Cytochrome P450 1B1.
